Measured values pooled from the literature.
Target: Cyclin-dependent kinase 7 (CDK7, Homo sapiens, UniProt P50613)

N#Cc1ccccc1CSc1nnc2c(n1)[nH]c1ccccc12  remaining binding (binding, competition with immobilised ligand; 10 µM): 94%
CN(C)c1ncc(F)c(-c2cnn3ncccc23)n1  remaining binding (binding; 1 µM): 78%
Cc1c(C(=O)O)cc(-c2ccc(C3CCNCC3)cc2)c2ccc(-c3ccc(C(F)(F)F)cc3)cc12  remaining binding (binding, competition with immobilised ligand; 1 µM): 97%
c1cncc(-c2cccc(Nc3nccc(NC4CCCCC4)n3)c2)c1  remaining binding (binding, competition with immobilised ligand; 10 µM): 46%
Cn1nc(C(F)(F)F)cc1-c1cnc(N2CCc3cc(S(=O)(=O)Nc4c(F)cc(Cl)cc4F)cc(N4CCCC4=O)c32)nc1  remaining binding (cell-free assay, competition with immobilised ligand; 1 µM): 75%
O=C(c1ccc(Nc2ncc(Cl)c(-c3cc4ccccc4s3)n2)cc1)N1CCC(N2CCCC2)CC1  remaining binding (binding, competition with immobilised ligand; 1 µM): 1.5%
C[C@@H](c1ccc(-n2cnc3c(N)ncnc32)cc1)N1CCc2nn(C)c(Cc3ccccc3)c2C1=O  remaining binding (binding, competition with immobilised ligand; 0.1 µM): 45%
CN(C)c1nccc(-c2cnc3ncccn23)n1  remaining binding (binding; 1 µM): 29%
COc1ccc2c(c1)O[C@H](c1ccc(OC)c(OC)c1)C[C@@H]2NC(=O)C1(c2ccc3c(c2)OC(F)(F)O3)CC1  remaining binding (cell-free assay, competition with immobilised ligand; 1 µM): 85%
COc1cnc(Nc2cccc(S(N)(=O)=O)c2)nc1N1CCN(c2ccccc2)CC1  remaining binding (binding, competition with immobilised ligand; 1 µM): 84%
CCC(=N\O)/C(C)=C/c1ccc(F)cc1  remaining binding (cell-free assay, competition with immobilised ligand; 1 µM): 60%
CC(C)(C)c1ccc(-c2nc(CBr)nn2-c2cccc(O)c2)cc1  remaining binding (cell-free assay, competition with immobilised ligand; 10 µM): 89%
N[C@H]1CCN(c2nccc(-c3cnn4ncccc34)n2)C1  remaining binding (binding; 1 µM): 59%
CN(C)c1ncnc(-c2ccc3nc(Nc4cc(CN5CCN(C(=O)CC(F)(F)F)CC5)ccn4)[nH]c3c2)c1Cl  remaining binding (cell-free assay, competition with immobilised ligand; 1 µM): 80%
C[C@H]1CCN(c2nccc(-c3cnn4ncccc34)n2)C1  remaining binding (binding; 1 µM): 27%
COC(=O)Nc1nc2ccc(C(=O)c3ccccc3)cc2[nH]1  remaining binding (cell-free assay, competition with immobilised ligand; 10 µM): 11%
COc1ccnn2ncc(-c3ccnc(N(C)C)n3)c12  remaining binding (binding; 1 µM): 85%
O=C(NCC1CCOCC1)c1n[nH]cc1NC(=O)c1c(F)cccc1F  remaining binding (binding, competition with immobilised ligand; 1 µM): 31%
CCC(=O)N[C@@H]1CC[C@H](C(=O)N(C)c2ccc(-c3nc4ccccc4o3)cc2)C1  remaining binding (cell-free assay, competition with immobilised ligand; 1 µM): 85%
C[C@@H]1CN(c2ccc3ncc(-c4ccc5[nH]nc(C6CC6)c5c4)n3n2)C[C@H](C)O1  remaining binding (binding, competition with immobilised ligand; 0.5 µM): 23%
O=C(NCCCN1CCOCC1)c1ccc(Nc2nccc(-c3cc4ccccc4s3)n2)cc1  remaining binding (binding, competition with immobilised ligand; 1 µM): 40%
O=C(O)c1cc(-c2ccc(C3CCNCC3)cc2)c2ccc(-c3ccc(C(F)(F)F)cc3)cc2c1  remaining binding (cell-free assay, competition with immobilised ligand; 1 µM): 82%
O=C(NCCCN1CCOCC1)c1ccc(Nc2ncc(Cl)c(-c3ccc(Cl)s3)n2)cc1  remaining binding (binding, competition with immobilised ligand; 1 µM): 2.5%
COc1cnc(Nc2cccc(S(N)(=O)=O)c2)nc1N1CCN(c2ccccc2)C(=O)C1  remaining binding (binding, competition with immobilised ligand; 1 µM): 73%
